A selection: hits, their analogues and other compounds. The true share with any hit is near 0.91%.
Arbovirus anti – blocks arbovirus infection; inhibition, % at 10 µM; 200,000 tested, 0.37% active; arbovirus infection cell-based antiviral screen; in the data active means inhibition above about 30%
Lipid droplet – modulators of hepatic lipid droplet formation; AML12 mouse hepatocytes, oleate lipid droplets, BODIPY imaging; AID 1656; inhibition, % at 6.5 µM; 240,000 tested, 0.4% active;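 active means lipid droplet intensity inhibited by at least 50%, with more than 500 cells counted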
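Test system: AML12 hepatocytes (mouse); reagent: oleate loading, 100 µM; dosing: one dose, 6.5 µM compound; incubation: overnight exposure; signal: fluorescence imaging, 20x objective, two fields per well; read-out basis: % inhibition of corrected integrated BODIPY droplet signal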
zVAD death inh – L929 zVAD cell death inhibition; L929 zVAD necroptosis rescue, ATP luminescence, 24 h; with zVAD 60 µM; viability rescue, % at 10 µM; 220,000 tested, 0.38% active;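 active means activation, scaled between plate controls, above about 75%, limit read from the data; inactive means activation under that limit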;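 further: 0% = zVAD with DMSO and 100% = DMSO alone without zVAD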
TNF death inh – inhibitors of TNF-alpha induced necroptosis in Jurkat FADD-/- cells; Jurkat FADD-/- TNF necroptosis rescue, ATP luminescence, 24 h; 0 = TNF only, 100 = no-TNF cells; activation (protection from cell death), % at 10 µM; 220,000 tested, 0.068% active;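 active means activation, meaning protection from cell death, of at least 50% relative to plate controls; inactive means activation below 50%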;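 further: necroptosis triggered by 40 ng/mL TNF-alpha added together with compound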
Pf gamet viab – inhibitors of late stage P. falciparum gametocyte viability | P. falciparum stage V gametocytes, ATP luminescence, 24 h | inhibition, % at 10.9 µM | 150,000 tested, 0.065% active | AID 743093;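 active means inhibition above the mean plus 3 SD of compounds within the control limits, set per campaign, cut at about 38% in these data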;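 further: 0% = DMSO wells and 100% = medium only without gametocytes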
zVAD necrop conf – confirmed blocker of zVAD induced death in L929 cells | shares compounds with zVAD death inh | L929 zVAD-induced necroptosis rescue, ATP luminescence, 24 h | activation (protection from necroptosis), % at 10 µM | 760 tested, 16% active | AID 463117;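 active means mean protection from necroptosis of at least 50% over duplicate tests; inactive means mean protection below 50%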;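 further: 0% = cells with zVAD alone and 100% = vehicle cells without zVAD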
Lipid drop inh – confirmation of inhibitors of hepatic lipid droplet formation; shares compounds with Lipid droplet; AML12 mouse hepatocytes, BODIPY lipid droplet imaging; droplets induced with 100 µM oleic acid; inhibition, % at 5.2 µM; 870 tested, 65% active; AID 463183;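 active means inhibition of lipid droplet metric at least 50%, with more than 300 cells in each of four replicates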;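 further: plate controls were DMSO with oleic acid for no effect and 5 µM Triacsin-C for full effect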
AML12 tox img – toxic to AML12 mouse hepatocytes in counter-screen. shares compounds with Lipid droplet. DAPI nuclear morphology cytotoxicity imaging; stronger effect = higher value; cells fed 100 µM oleate overnight. z-score at 5 µM. 870 tested, 3% active; in the data active means z-score above about 6.3;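 further: compound exposure lasted overnight at 37 °C before fixation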
AML12 tox ATP – AML12 hepatocyte cytotoxicity, confirmed. shares compounds with Lipid droplet. AML12 mouse hepatocyte viability, ATP luminescence; cells loaded with 100 µM oleic acid. cytotoxicity, % at 50 µM. 530 tested, under 10 active;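 active means cytotoxicity above 50% in each of four replicates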;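 further: compound exposure lasted overnight at 37 °C before the ATP read; 0% = DMSO-treated cells and 100% = wells with no cells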
Numbers without * were called inactive; / = no result shown.

SMILES | Arbovirus anti | Lipid droplet | zVAD death inh | TNF death inh | Pf gamet viab | others
O=C(/C=C/c1ccccc1)c1c(O)n(CCc2ccccc2)c(=O)[nH]c1=O | 29.3 | 8.8 | 82.9* | -1.2 | 12.4 | zVAD necrop conf=0.9
COc1cc(/C=C/C(=O)c2c(O)n(CCc3ccccc3)c(=O)[nH]c2=O)ccc1O | 46.2* | -10.5 | 41.6 | -1.1 | 12.7
O=C(N/N=C/c1c(O)n(Cc2ccc(F)cc2)c(=O)[nH]c1=O)c1ccccc1O | 54.9* | 2.6 | 4.2 | -4.6 | -5.2
O=C(N/N=C/c1c(O)n(Cc2ccccc2)c(=O)[nH]c1=O)c1ccccc1O | 58.2* | -8.4 | 0.1 | 1.6 | 0.4
COC(=O)C1=C(c2ccc(OC)c(OC)c2)C[C@@H]2CC[C@H]1N2C(=O)NC1CCCCC1 | / | / | / | / | 5.1
Nc1cc(Cl)c2nonc2c1[N+](=O)[O-] | -42.4 | 112.8* | -2.9 | -15.5 | / | Lipid drop inh=-20.8;AML12 tox img=2.48
COC(=O)C1=C(c2ccc(C(C)=O)cc2)C[C@@H]2CC[C@H]1N2C(=O)N1CCC(O)(c2ccc(Cl)cc2)CC1 | / | / | / | / | -15.3
COC1=C(OC)[C@]23CCc4ccc(OC)c(OC)c4[C@]2(CCN3C)CC1=O | / | / | / | / | 37.2
O=C(/C=C/c1ccc2c(c1)OCO2)c1c(O)n(CCc2ccccc2)c(=O)[nH]c1=O | / | 5.0 | -0.4 | -4.6 | 11.8
Cc1[nH]c2ccccc2c1C1=CCNCC1 | 46.0* | / | 1.9 | 0.1 | /
C=C1C(=O)O[C@@H]2C[C@@H](C)[C@@H]3C=CC(=O)[C@@]3(C)[C@@H](O)[C@H]12 | / | -109.2 | 93.6* | 52.7* | /
CC(=O)OC(C)(C)/C=C/C(=O)[C@](C)(O)[C@H]1[C@H](O)C[C@@]2(C)[C@@H]3CC=C4[C@H](C[C@H](O)C(=O)C4(C)C)[C@]3(C)C(=O)C[C@]12C | -37.0 | 136.6* | 29.2 | -12.4 | /
COc1ccc(Cn2c(O)c(/C=N/NC(=O)c3ccccc3O)c(=O)[nH]c2=O)cc1 | 28.4 | -24.4 | 2.9 | 1.2 | /
O=C(N/N=C/c1c(O)n(CCc2ccccc2)c(=O)[nH]c1=O)c1ccncc1 | 31.8* | -3.0 | -0.4 | -0.4 | 10.0
C=CCOc1ccc(CC2C(=O)N(C)C(=O)N(C)C2=O)cc1 | -3.4 | 4.2 | 0.4 | -0.6 | /
CN1C(=O)C(=Cc2ccc(OCC(=O)Nc3ccccc3)cc2)C(=O)N(C)C1=O | / | 6.4 | / | / | /
Cc1cccc(-n2c(C)nc3ccc(Cl)cc3c2=O)c1 | / | -29.8 | / | / | 6.3
C[C@@H]1C[C@H]2OC(=O)C3(CO3)[C@H]2[C@H](O)[C@]2(C)C(=O)C3OC3[C@@H]12 (some centres undefined) | / | -5.8 | -0.2 | -18.7 | /
CC(C)OCCCNC(=O)c1c(N)n(CC2CCCO2)c2nc3ccccc3nc12 (centres undefined) | -31.9 | 51.0* | -0.1 | 0.1 | -0.6 | Lipid drop inh=60.1;AML12 tox img=-0.589;AML12 tox ATP=1.9
CC(=O)OC[C@]12CCC(C)=C[C@H]1O[C@@H]1[C@H](O)[C@@H](OC(C)=O)[C@@]2(C)[C@]12CO2 | / | 2.5 | 95.5* | -24.0 | / | zVAD necrop conf=81.7*
Cc1ccc(CC2C(=O)N(C)C(=O)N(C)C2=O)s1 | 81.5* | 1.3 | 0.2 | 0.1 | 9.1
COC(=O)C1=C(c2cccc3c2S(=O)(=O)c2ccccc2-3)C[C@@H]2CC[C@H]1N2C(=O)N1CCc2cc(OC)c(OC)cc2C1 | / | / | / | / | -5.1
CN1[C@H]2CC[C@@H]1C(C(=O)N1CCOCC1)=C(O)C2 | / | / | / | / | 6.9
COC(=O)C1=C(c2c(C)noc2C)C[C@@H]2CC[C@H]1N2C(=O)NCc1ccco1 | / | / | / | / | -3.5
O=C(Nc1ccc(Cl)cc1)Nc1nccs1 | -1.3 | / | 86.3* | -4.3 | -26.4 | zVAD necrop conf=7.3
COC(=O)C1=C(c2ccc(F)cc2OCc2ccccc2)C[C@@H]2CC[C@H]1N2C(=O)NCc1cccc(C(F)(F)F)c1 | / | / | / | / | -9.1
